According to PubChem BioAssay:
Calls of active or inactive are those of the source.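 The calls were made as follows, unless noted: active = viability at or under a set limit in both replicates, limit being median viability minus 3 SD (cut at about 48% in these data, passing the limit was not always enough); inconclusive = at or under the limit in just one replicate; inactive = at or above the limit in both replicates.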

What was measured:
[1] = SK-BR-3 cell growth inhibitors, pilot screen, 24 h, human (AID 572;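 active = viability at or below 10% of carrier control in both of two separate runs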;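 also: compound exposure lasted between 18 and 24 h rather than exactly 24 h; 100% = carrier-treated control wells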); settings: SK-BR-3 viability, CellTiter-Glo luminescence, at 10 µM, stronger effect = lower value
[2] = HUVEC growth inhibition – cell-based, human, primary screen (AID 575;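 active = viability at or below 30% in both replicate assays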;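 also: 100% = median of untreated cell wells with 0.1% DMSO on each plate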); settings: HUVEC proliferation, CellTiter-Glo luminescence, 72 h; at 10 µM; stronger effect = lower value
Method in brief: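 Test system – primary HUVEC, no more than 12 passages · Dosing – one dose, 10 µM final, 0.1% DMSO · Times – 72 h treatment at 37 °C · Measured by – ATP-based CellTiter-Glo luminescent read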

[3] = growth inhibitors of H69AR lung tumor, primary screen, human, duplicate replicates (AID 580); settings: H69AR lung tumor cells viability, ATP luminescence, 72 h; at 10 µM; stronger effect = lower value;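 also: 100% = mean luminescence of untreated wells and 0% = no signal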
[4] = reversal of MRP1-mediated doxorubicin resistance, pilot screen, H69AR cells, doxorubicin co-treatment (AID 601;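 active = viability loss from added drug above about 55%, and viability with drug at most 40%, in both replicates, limit read from the data, passing the limit was not always enough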); settings: CellTiter-Glo, 72 h, at 10 µM; for differential viability (reversal): stronger effect = higher value
[5] = 384-well plate pilot, post-Golgi transport modulator project, inhibition of yeast transport mutant growth (AID 636; in the data active = inhibition above about 31%); settings: absorbance 615 nm, about 18 h, stronger effect = higher value
[6] = growth suppression of yeast trafficking mutant, preliminary HTS, modulators of trafficking downstream of Golgi apparatus project, 1536-format plate, OD 615 nm (AID 637; in the data active = inhibition above about 30%); settings: yeast transport mutant growth, absorbance 615 nm, 18 h; stronger effect = higher value
[7] = H69AR cells + 2 uM doxorubicin, measured here: viability with 2 uM doxorubicin, stronger effect = lower value
[8] = H69AR cells, compound alone cytotoxicity

Row | SMILES | viability [1] | viability [2] | viability [3] | differential viability (reversal) ([4]; H69AR cells + 2 uM doxorubicin) | viability [4, 7] [%] | viability [4, 8] [%] | inhibition [5] | inhibition [6]
1 | c1ccc(OCc2nc(-c3ccccc3)no2)cc1 | 98% (inactive) | 92.5% (inactive) | 93.5% (inactive) | 3.62% (inactive) | 89.9 | 93.5 | 0.14% (inactive) | 29.5% (inactive)
2 | O=C(Nc1ccccc1Cl)c1c(F)c(F)c(F)c(F)c1F | 106% (inactive) | 106% (inactive) | 90.2% (inactive) | -7.56% (inactive) | 97.8 | 90.2 | 3.15% (inactive) | 7.09% (inactive)
3 | COC(=O)C1=C(N)Oc2cc(C)n(Cc3ccncc3)c(=O)c2C1c1cccnc1 (stereo not drawn) | 113% (inactive) | 86% (inactive) | 88.4% (inactive) | 3.73% (inactive) | 84.6 | 88.4 | -7.4% (inactive) | 0.97% (inactive)
4 | O=C(CSc1nc2ccccc2o1)N1CCN(C(=O)c2ccco2)CC1 | 117% (inactive) | 102% (inactive) | 94.5% (inactive) | 1.25% (inactive) | 93.3 | 94.5 | -6.67% (inactive) | -1.45% (inactive)
5 | Cc1c(N=C2SCC(=O)N2c2c(C)n(C)n(-c3ccccc3)c2=O)c(=O)n(-c2ccccc2)n1C | 120% (inactive) | 113% (inactive) | 94.2% (inactive) | 3.54% (inactive) | 90.6 | 94.2 | -1.43% (inactive) | -1.31% (inactive)
6 | CCN1CCc2c(C#N)c(N3CCCCC3)nc(NCc3ccccc3)c2C1 | 103% (inactive) | 2.17% (active) | 16.3% (active) | -10.1% (inactive) | 26.4 | 16.3 | -4.4% (inactive) | 16.6% (inactive)
7 | NC(=O)c1ccsc1NC(=O)COC(=O)Cc1ccsc1 | 87% (inactive) | 100% (inactive) | 110% (inactive) | -0.11% (inactive) | 110 | 110 | -4.25% (inactive) | 1.27% (inactive)
8 | Cc1ccc2c(c1)N(CC(=O)Nc1ccc3c(c1)OCCO3)C(=O)CO2 | 104% (inactive) | 103% (inactive) | 105% (inactive) | 10.7% (inactive) | 94.3 | 105 | -5% (inactive) | -4.73% (inactive)
9 | Cc1nc2ccccc2nc1OCC(=O)Nc1cc(C(F)(F)F)ccc1N1CCOCC1 | 72% (inactive) | 93% (inactive) | 96.3% (inactive) | -4.5% (inactive) | 101 | 96.3 | -6.44% (inactive) | 3.64% (inactive)
10 | COc1ccccc1N1CCN(c2cc(N3CCCC3)nc(C)n2)CC1 | 75% (inactive) | 91.8% (inactive) | 87.8% (inactive) | -3.8% (inactive) | 91.6 | 87.8 | -2.6% (inactive) | -2% (inactive)
11 | C1CCN=C(Nc2nc3c(s2)CCCC3)CC1 | 104% (inactive) | 109% (inactive) | 89.4% (inactive) | 7.56% (inactive) | 81.9 | 89.4 | -5.6% (inactive) | -1.45% (inactive)
12 | CC1CCCc2sc3nc(NCc4ccco4)n4ncnc4c3c21 (stereo not drawn) | 104% (inactive) | 79.2% (inactive) | 83.3% (inactive) | -1.71% (inactive) | 85 | 83.3 | -3.97% (inactive) | 20.3% (inactive)
13 | COc1ccc(S(=O)(=O)NCCCN2CCOCC2)c2ccccc12 | 102% (inactive) | 101% (inactive) | 86.8% (inactive) | 5.68% (inactive) | 81.1 | 86.8 | -6.53% (inactive) | -0.18% (inactive)
14 | O=C(NCC(=O)N(Cc1cccs1)C(C(=O)NC1CCCC1)c1ccncc1)c1ccco1 (stereo not drawn) | 102% (inactive) | 109% (inactive) | 85.7% (inactive) | 2.2% (inactive) | 83.5 | 85.7 | -0.54% (inactive) | 16.4% (inactive)
15 | COc1cc(C(=O)OCc2cc3ccccc3[nH]c2=O)cc(OC)c1OC | 117% (inactive) | 68.6% (inactive) | 82.4% (inactive) | 11.3% (inactive) | 71.1 | 82.4 | -2.8% (inactive) | -2.91% (inactive)
16 | CCn1c(SCC(=O)Nc2cc(NC(C)=O)ccc2OC)nnc1-c1ccccn1 | 93% (inactive) | 89.6% (inactive) | 94.1% (inactive) | 8.36% (inactive) | 85.8 | 94.1 | -1.51% (inactive) | 2.1% (inactive)
17 | N#CC1=C(N)C(C#N)(C#N)[C@H](c2ccsc2)[C@H]2COCC=C12 | 126% (inactive) | 96% (inactive) | 97.4% (inactive) | 2.33% (inactive) | 95.1 | 97.4 | -6.03% (inactive) | 2.58% (inactive)
18 | COCCn1c(Sc2nc(C)cs2)nc2c1c(=O)[nH]c(=O)n2C | 85% (inactive) | 106% (inactive) | 101% (inactive) | 4.51% (inactive) | 96.6 | 101 | -5.07% (inactive) | 3.45% (inactive)

Row | SMILES | viability [1] | viability [2] | viability [3] | differential viability (reversal) ([4]; H69AR cells + 2 uM doxorubicin) | viability [4, 7] [%] | viability [4, 8] [%] | inhibition [5] | inhibition [6]
19 | Clc1ccc(-n2nnnc2Sc2ncnc3sccc23)cc1 | 123% (inactive) | 5.51% (active) | 1.29% (active) | -0.27% (inactive) | 1.56 | 1.29 | 20.6% (inactive) | 65.5% (active)
20 | COCCCN(Cc1ccccn1)S(=O)(=O)Cc1ccccc1 | 130% (inactive) | 83.5% (inactive) | 105% (inactive) | 17.9% (inactive) | 86.7 | 105 | -4.11% (inactive) | -9.68% (inactive)
21 | COc1cc2c3c(c1)/C(=C1/SC(NC(C)=O)=NC1=O)C(=O)N3C(C)(C)C=C2C | 91% (inactive) | 54.8% (inactive) | 72.2% (inactive) | -7.9% (inactive) | 80.2 | 72.2 | -10% (inactive) | -1.77% (inactive)
22 | Cc1nc2ccc(S(=O)(=O)NCC(=O)N3CCCCC3)cc2s1 | 116% (inactive) | 100% (inactive) | 87.4% (inactive) | 2.37% (inactive) | 85 | 87.4 | -2.99% (inactive) | 0.16% (inactive)
23 | CCOC(=O)Cc1csc(/C(=N/O)C(N)=O)n1 | 94% (inactive) | 94.7% (inactive) | 92.6% (inactive) | -4.43% (inactive) | 97.1 | 92.6 | -1.82% (inactive) | -5.41% (inactive)
24 | CCOC(=O)c1nnc2ccnn2c1N | 74% (inactive) | 87.9% (inactive) | 109% (inactive) | 1.61% (inactive) | 107 | 109 | -4.79% (inactive) | -2.91% (inactive)
25 | CCCC(=O)Nc1ccc(C(=O)O)cc1NC(=O)CCC | 77% (inactive) | 97.3% (inactive) | 96.3% (inactive) | -23% (inactive) | 119 | 96.3 | -3.56% (inactive) | 1.45% (inactive)
26 | COc1ccc(OCC(=O)Nc2ccc(N3CCOCC3)c(Cl)c2)cc1 | 99% (inactive) | 96.1% (inactive) | 90.3% (inactive) | 2.16% (inactive) | 88.2 | 90.3 | -4.25% (inactive) | -2.1% (inactive)
27 | Cn1nc(-c2ccc(N3CCCCC3)c(NC(=O)c3ccco3)c2)c2ccccc2c1=O | 107% (inactive) | 56.2% (inactive) | 32.3% (active) | 11.6% (inactive) | 20.8 | 32.3 | 1.6% (inactive) | 4.35% (inactive)
28 | N#Cc1ccc(CSc2nnc(-c3cccs3)n2-c2ccccc2)cc1 | 78% (inactive) | 78% (inactive) | 78% (inactive) | 34.1% (inactive) | 44 | 78 | -0.82% (inactive) | -7.1% (inactive)
29 | CCc1nnc(SCc2cn3c(C)cc(C)nc3n2)n1N | 96% (inactive) | 96.5% (inactive) | 108% (inactive) | 15.7% (inactive) | 92.2 | 108 | -1.89% (inactive) | -4.91% (inactive)
30 | CC1(C)S[C@@H]2[C@H](NC(=O)[C@H](C(=O)O)c3ccsc3)C(=O)N2[C@H]1C(=O)O | 105% (inactive) | 91.5% (inactive) | 102% (inactive) | 2.32% (inactive) | 99.3 | 102 | -0.26% (inactive) | -0.17% (inactive)
31 | CCCCNC(=O)NS(=O)(=O)c1ccc(C)cc1 | 97% (inactive) | 76.7% (inactive) | 95.3% (inactive) | -5.94% (inactive) | 101 | 95.3 | -1.04% (inactive) | -2.5% (inactive)
32 | COc1ccc(S(=O)(=O)Nc2ccccc2SC)cc1C | 94% (inactive) | 87.8% (inactive) | 87% (inactive) | -8.52% (inactive) | 95.5 | 87 | -6.99% (inactive) | 0% (inactive)
33 | CCC1CCCCN1C(=O)CSc1nnc(-c2ccco2)o1 (stereo not drawn) | 126% (inactive) | 94.4% (inactive) | 85.7% (inactive) | 3.32% (inactive) | 82.3 | 85.7 | -1.78% (inactive) | -6.45% (inactive)
34 | COCCN(CCOC)C(=O)CCn1c(=O)oc2ccccc21 | 95% (inactive) | 105% (inactive) | 89% (inactive) | -7.45% (inactive) | 96.5 | 89 | -3.97% (inactive) | -0.18% (inactive)
35 | COc1ccc(CNc2oc(-c3cccc4ccccc34)nc2C#N)cc1 | 85% (inactive) | 95.5% (inactive) | 96.9% (inactive) | -4.35% (inactive) | 101 | 96.9 | -4.93% (inactive) | -0.18% (inactive)
36 | O=C(NCc1ccco1)c1cccc(S(=O)(=O)N2CCCCC2)c1 | 110% (inactive) | 99.3% (inactive) | 90.9% (inactive) | -5.04% (inactive) | 96 | 90.9 | 4.66% (inactive) | 8.73% (inactive)
